Results on 21 compounds are retold here after ChEMBL document CHEMBL3352155, “Synthesis, antitumor activity, and structure-activity relationship study of trihydroxylated 2,4,6-triphenyl pyridines as potent and selective topoisomerase II inhibitors” (Eur J Med Chem, 2014).

Where a name gives a salt, the structure may show the parent alone.

As a reminder, the IC50 is the concentration at which inhibition is half-maximal. Read a high IC50 as a need for much substance. As a reminder, the inhibition is the change of the read-out against control, counted positive when it falls.

One test concerns T47D. Description: Cytotoxicity against human T47D cells after 4 days by CCK-8 assay. The format is functional, cell-based. The note with it: 96 h. The essentials: (§1)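 Cells were seeded at 2–4 × 10^4 per well and grown overnight in medium with 10% FBS at 37 °C under 5% CO2. On day 2, after 4 h FBS starvation, the medium was replaced with medium holding graded compound concentrations. On day 4, CCK-8 was added for 4 h and A450 was read. IC50 came from a four-parameter logistic fit; three experiments run in triplicate.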
For orientation: Tetrazolium assays rely on reduction of a dye to a coloured formazan, in cell work by metabolically active cells.

For test [1], the target named is DNA topoisomerase 2-alpha (Homo sapiens) (UniProt P11388). The test can be described thus: Inhibition of recombinant human DNA topoisomerase 2alpha assessed as relaxation of supercoiled DNA pBR322 at 100 uM after 30 mins using ethidium bromide staining by agarose gel electrophoresis. A digest of the protocol: (§2)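 The reaction held 200 ng supercoiled pBR322 with 1 unit human topo IIα, with or without compound, for 30 min at 30 °C. Buffer was 10 mM Tris-HCl pH 7.9, 50 mM NaCl, 5 mM MgCl2, 1 mM EDTA, 1 mM ATP and BSA. EDTA was added to stop it. Products ran on 1% agarose in TAE at 25 V for 4 h, were stained with ethidium bromide, and supercoiled DNA was quantitated under UV.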

Test [2] has the same target. The test can be described thus: Inhibition of recombinant human DNA topoisomerase 2alpha assessed as relaxation of supercoiled DNA pBR322 at 20 uM after 30 mins using ethidium bromide staining by agarose gel electrophoresis. The essentials: as §2
The next test deals with DU-145. Description: Cytotoxicity against human DU145 cells after 4 days by CCK-8 assay. The note with it: DU-145, 96 h. The format is functional, cell-based. The essentials: as §1
For another test, the system named is HEK293. The test can be described thus: Cytotoxicity against HEK293 cells after 4 days by CCK-8 assay. Type of test: cell-based. The note with it: Homo sapiens, HEK293, 96 h. A digest of the protocol: as §1
The nature of test [3]: Cytotoxicity against human HCT15 cells […] by CCK-8 assay. The format is functional, cell-based. The conditions noted are these: HCT-15. A digest of the protocol: as §1
Test [4] has as its target T1, DNA topoisomerase 1 (Homo sapiens) (UniProt P11387).
T1 sequence (whole entry): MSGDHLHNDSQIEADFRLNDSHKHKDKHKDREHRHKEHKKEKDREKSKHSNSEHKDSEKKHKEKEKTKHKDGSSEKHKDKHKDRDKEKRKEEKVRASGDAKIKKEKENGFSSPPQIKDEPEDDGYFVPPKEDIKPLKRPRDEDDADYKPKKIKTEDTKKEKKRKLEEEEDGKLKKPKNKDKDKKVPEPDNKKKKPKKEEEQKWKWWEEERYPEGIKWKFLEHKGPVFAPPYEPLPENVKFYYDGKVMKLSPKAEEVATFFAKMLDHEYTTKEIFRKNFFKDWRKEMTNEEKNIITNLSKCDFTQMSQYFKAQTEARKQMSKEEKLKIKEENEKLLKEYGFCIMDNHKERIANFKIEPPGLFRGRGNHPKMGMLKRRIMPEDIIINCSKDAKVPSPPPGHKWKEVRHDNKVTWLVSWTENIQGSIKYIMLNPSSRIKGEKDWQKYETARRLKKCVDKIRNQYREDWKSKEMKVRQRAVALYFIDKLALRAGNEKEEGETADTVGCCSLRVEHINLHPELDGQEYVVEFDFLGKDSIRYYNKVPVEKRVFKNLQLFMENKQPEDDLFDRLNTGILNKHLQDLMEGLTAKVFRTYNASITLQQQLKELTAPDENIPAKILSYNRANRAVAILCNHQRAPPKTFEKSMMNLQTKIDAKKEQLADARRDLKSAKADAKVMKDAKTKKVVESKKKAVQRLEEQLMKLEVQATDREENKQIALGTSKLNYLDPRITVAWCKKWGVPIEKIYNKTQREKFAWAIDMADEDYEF
Description: Inhibition of recombinant human DNA topoisomerase 1 assessed as relaxation of supercoiled DNA pBR322 at 100 uM after 30 mins using ethidium bromide staining by agarose gel electrophoresis. A digest of the protocol:
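A mix of 100 ng supercoiled pBR322 and 1 unit recombinant human topo I, with or without compound, was held 30 min at 37 °C. Buffer was 10 mM Tris-HCl pH 7.9, 150 mM NaCl, 0.1% BSA, 1 mM spermidine and 5% glycerol. A sarcosyl stop solution ended the reaction. Products ran on 1% agarose in TAE at 15 V for 7 h, were stained with ethidium bromide and quantitated under UV.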

Sequence of DNA topoisomerase 2-alpha (Homo sapiens) (P11388 whole entry): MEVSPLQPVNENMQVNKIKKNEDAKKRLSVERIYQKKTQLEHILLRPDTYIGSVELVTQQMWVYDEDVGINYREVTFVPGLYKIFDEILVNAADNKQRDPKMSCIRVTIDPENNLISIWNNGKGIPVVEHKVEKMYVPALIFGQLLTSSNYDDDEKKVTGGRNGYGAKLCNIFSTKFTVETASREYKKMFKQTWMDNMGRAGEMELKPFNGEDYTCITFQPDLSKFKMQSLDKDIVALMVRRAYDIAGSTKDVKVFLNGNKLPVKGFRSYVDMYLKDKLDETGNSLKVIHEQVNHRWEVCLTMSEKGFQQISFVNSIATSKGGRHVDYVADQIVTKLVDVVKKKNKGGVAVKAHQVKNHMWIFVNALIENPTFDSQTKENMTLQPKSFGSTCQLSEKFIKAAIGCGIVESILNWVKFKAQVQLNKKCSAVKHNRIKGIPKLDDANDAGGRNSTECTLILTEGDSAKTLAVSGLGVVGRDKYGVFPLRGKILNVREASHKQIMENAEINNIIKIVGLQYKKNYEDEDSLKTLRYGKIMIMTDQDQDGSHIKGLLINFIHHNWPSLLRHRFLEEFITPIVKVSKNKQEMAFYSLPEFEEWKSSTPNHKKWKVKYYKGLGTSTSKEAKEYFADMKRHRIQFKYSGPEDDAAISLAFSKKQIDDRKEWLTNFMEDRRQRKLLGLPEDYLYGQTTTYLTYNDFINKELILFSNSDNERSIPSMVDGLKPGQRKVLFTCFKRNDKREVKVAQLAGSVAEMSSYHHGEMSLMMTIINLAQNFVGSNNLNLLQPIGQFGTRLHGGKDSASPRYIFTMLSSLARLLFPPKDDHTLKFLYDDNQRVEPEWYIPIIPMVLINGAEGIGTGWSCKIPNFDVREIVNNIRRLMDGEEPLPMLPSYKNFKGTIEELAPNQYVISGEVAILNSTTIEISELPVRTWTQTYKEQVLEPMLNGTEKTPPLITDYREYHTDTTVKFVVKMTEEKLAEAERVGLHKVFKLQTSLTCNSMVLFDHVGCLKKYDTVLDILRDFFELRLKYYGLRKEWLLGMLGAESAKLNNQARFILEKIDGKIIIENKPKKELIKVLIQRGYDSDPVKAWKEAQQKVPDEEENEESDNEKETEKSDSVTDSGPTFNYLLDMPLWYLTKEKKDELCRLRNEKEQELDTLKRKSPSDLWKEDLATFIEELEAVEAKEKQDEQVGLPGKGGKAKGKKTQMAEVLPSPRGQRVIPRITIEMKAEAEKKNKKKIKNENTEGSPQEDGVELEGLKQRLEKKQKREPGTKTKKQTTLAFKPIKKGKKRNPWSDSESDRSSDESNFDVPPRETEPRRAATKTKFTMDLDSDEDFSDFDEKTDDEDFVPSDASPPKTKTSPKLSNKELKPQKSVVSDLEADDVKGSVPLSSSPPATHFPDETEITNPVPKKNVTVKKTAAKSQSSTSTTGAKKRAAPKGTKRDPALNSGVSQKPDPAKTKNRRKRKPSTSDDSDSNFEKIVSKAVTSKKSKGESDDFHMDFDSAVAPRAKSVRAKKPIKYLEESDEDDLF

In the case of `Oc1cccc(-c2cc(-c3ccccc3O)cc(-c3ccccc3O)n2)c1`, the IC50 stood at 5.76 µM with T47D, 3.98 µM with DU-145, 0.73 µM in the test with HEK293 and 3.39 µM in test [3]. The inhibition in test [1] came out at 87.9%; in test [2], 6.6%; in test [4], 0%.

With `Oc1ccc(-c2cc(-c3cccc(O)c3)cc(-c3ccccc3O)n2)cc1`, the IC50 (with T47D; with DU-145; with HEK293; in test [3]) was > 50 µM throughout. For the same compound, the inhibition in test [1] turned out to be 31.3%; in test [2] it was 1.6%; in test [4], 8.4%.

As for `Oc1ccc(-c2cc(-c3ccc(O)cc3)nc(-c3ccc(O)cc3)c2)cc1`, the half-maximal inhibitory concentration (IC50) stood at 4.27 µM in the test on T47D, 3.16 µM in the test on DU-145, 0.79 µM with HEK293 and 5.12 µM in test [3]. Also, the figures for the inhibition in test [1], in test [2] and in test [4] were 79.1%, 7.9% and 3.8%, respectively.

In the case of `CC[C@@]1(O)C(=O)OCc2c1cc1n(c2=O)Cc2cc3ccccc3nc2-1` [CAMPTOTHECIN], the values for the half-inhibitory concentration (IC50) (in the test on T47D; in the test on HEK293; in test [3]) were 0.75 µM, 0.28 µM and 1.98 µM, respectively.

Regarding `COc1cc([C@@H]2c3cc4c(cc3[C@@H](O[C@@H]3O[C@@H]5CO[C@@H](C)O[C@H]5[C@H](O)[C@H]3O)[C@H]3COC(=O)[C@H]23)OCO4)cc(OC)c1O` [ETOPOSIDE], the 50% inhibitory concentration (IC50) with T47D turned out to be 8.74 µM; in the test on HEK293 it was 1.04 µM; in test [3], 7.74 µM.

With `Oc1cccc(-c2cc(-c3cccc(O)c3)nc(-c3cccc(O)c3)c2)c1`, the IC50 with T47D worked out at 2.05 µM; in the test with DU-145, 4.04 µM; in the test on HEK293 it was 0.74 µM; in test [3], 3.95 µM. Further, the inhibition in test [1] came out at 100%; in test [2], 8.3%; in test [4], 0%.

As to `Oc1ccc(-c2cc(-c3ccc(O)cc3)nc(-c3cccc(O)c3)c2)cc1`, the IC50 in the test on T47D was determined as 4.47 µM; in the test on DU-145 it was 5.8 µM; in the test with HEK293 it was 0.84 µM; in test [3] it was 3.52 µM. Further, the inhibition in test [1] is 100%; in test [2], 15.8%; in test [4], 0%.

For `Oc1cccc(-c2cc(-c3ccccc3O)cc(-c3cccc(O)c3)n2)c1`, the IC50 is 4.57 µM in the test with T47D, > 50 µM in the test on DU-145, 0.13 µM in the test with HEK293 and 5.15 µM in test [3]. Also, the inhibition turned out to be 100% in test [1], 9.3% in test [2] and 0% in test [4].

Consider `Oc1ccc(-c2cc(-c3ccc(O)cc3)nc(-c3ccccc3O)c2)cc1`, for which the 50% inhibitory concentration (IC50) in the test on T47D is > 50 µM; with DU-145 it was > 50 µM; with HEK293, 26.3 µM; in test [3], > 50 µM. Also, the inhibition in test [1] is 44%; in test [2], 1.8%; in test [4], 0%.

On to `Oc1cccc(-c2cc(-c3cccc(O)c3)nc(-c3ccccc3O)c2)c1`, for which the IC50 (in the test on T47D; in the test with DU-145; in the test with HEK293; in test [3]) was > 50 µM in each case. The inhibition in test [1] is 11.3%; in test [4], 1.9%.

On to `Oc1ccc(-c2cc(-c3ccccc3O)cc(-c3cccc(O)c3)n2)cc1`, for which the IC50 in the test on T47D is 0.65 µM; in the test with DU-145, 5.37 µM; in the test with HEK293, 5.65 µM; in test [3], 4.85 µM. The inhibition in test [1] was determined as 92.2%; in test [2] it was 7.4%; in test [4], 0%.

Take `Oc1ccc(-c2cc(-c3cccc(O)c3)cc(-c3ccc(O)cc3)n2)cc1`: the half-inhibitory concentration (IC50) with T47D is 4.07 µM; in the test on DU-145, 1.4 µM; in the test with HEK293, > 50 µM; in test [3] it was > 50 µM. In addition, the inhibition was found to be 90.1% in test [1], 48.2% in test [2] and 0% in test [4].

As to `COc1cccc2c1C(=O)c1c(O)c3c(c(O)c1C2=O)C[C@@](O)(C(=O)CO)C[C@@H]3O[C@H]1C[C@H](N)[C@H](O)[C@H](C)O1` [DOXORUBICIN HYDROCHLORIDE], the 50% inhibitory concentration (IC50) is 3.12 µM in the test on T47D, 3.89 µM in the test with DU-145 and 1.22 µM in the test with HEK293.

`Oc1ccc(-c2cc(-c3cccc(O)c3)nc(-c3cccc(O)c3)c2)cc1`: the half-inhibitory concentration (IC50) with T47D is 2.23 µM; in the test on DU-145, 1.76 µM; in the test on HEK293, 0.73 µM; in test [3], 3.81 µM. Besides, the inhibition in test [1] was 100%; in test [2], 9.6%; in test [4], 0%.

In the case of `Oc1ccc(-c2cc(-c3ccccc3O)cc(-c3ccccc3O)n2)cc1`, the IC50 in the test with T47D turned out to be 0.96 µM; in the test with DU-145, 0.36 µM; in the test with HEK293 it was 6.99 µM; in test [3], 8.24 µM. In addition, the inhibition in test [1] came out at 77.6%; in test [2], 21.3%; in test [4] it was 0.3%.

As for `Oc1ccccc1-c1cc(-c2ccccc2O)nc(-c2ccccc2O)c1`, the IC50 with T47D worked out at 2.51 µM; with DU-145 it was 5.04 µM; in the test with HEK293, 0.14 µM; in test [3] it was 2.18 µM. The inhibition in test [1] came out at 95.1%; in test [2], 10.1%; in test [4], 0%.

On to `Oc1ccc(-c2cc(-c3ccccc3O)nc(-c3ccccc3O)c2)cc1`, for which the half-inhibitory concentration (IC50) with T47D was 18.3 µM; in the test with DU-145, > 50 µM; in the test with HEK293 it was > 50 µM; in test [3], > 50 µM. The inhibition in test [1] amounted to 46.9%; in test [2], 2.9%; in test [4], 3.7%.

Turning to `Oc1cccc(-c2cc(-c3ccccc3O)nc(-c3ccccc3O)c2)c1`, the half-maximal inhibitory concentration (IC50) with T47D is 3.42 µM; with DU-145 it was 5.4 µM; in the test with HEK293, 0.08 µM; in test [3], 5.02 µM. The values for the inhibition in test [1], in test [2] and in test [4] were 99.4%, 7.1% and 4.9%, respectively.

For `Oc1ccc(-c2cc(-c3ccccc3O)cc(-c3ccc(O)cc3)n2)cc1`, the IC50 was 5.35 µM in the test with T47D, 0.98 µM in the test on DU-145, 0.78 µM in the test on HEK293 and 1.92 µM in test [3]. Besides, the values for the inhibition in test [1], in test [2] and in test [4] were 100%, 5.4% and 0.4%, respectively.

For `Oc1ccc(-c2cc(-c3cccc(O)c3)nc(-c3ccccc3O)c2)cc1`, the IC50 with T47D was 4.81 µM; with DU-145, 3.42 µM; in the test on HEK293, 7.42 µM; in test [3] it was 5.83 µM. Also, the inhibition in test [1] stood at 80.6%; in test [2], 38.5%; in test [4], 1.5%.

As to `Oc1ccc(-c2cc(-c3cccc(O)c3)cc(-c3cccc(O)c3)n2)cc1`, the 50% inhibitory concentration (IC50) was found to be 3.92 µM in the test with T47D, 1.94 µM with DU-145, 1.56 µM with HEK293 and 3.09 µM in test [3]. The results for the inhibition in test [1], in test [2] and in test [4] were 100%, 3.7% and 0%, respectively.
